Assay results as given in PMC2828495 (Bioorganic & medicinal chemistry, 2010).

Tests used:
[1] = system: wild type E. coli strain MC4100; assay: Antimicrobial test; type: cell-based; conditions: Figure 8
[2] = system: leaky mutant NR698; assay: Antimicrobial test; type: cell-based, E. coli; conditions: Figure 8
In short: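 E. coli NR698 (MC4100 imp4213), a strain with increased outer-membrane permeability. Log-phase cells at OD600 ~0.5 to 1.0 were diluted to OD600 0.05 and test compound (dissolved in DMSO) was added. Cultures containing 5% DMSO final were shaken at 37 °C, 1050 rpm, for 10 to 12 h. MIC was then determined.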

[3] = biological target: EcN68 SecA (Escherichia coli, UniProt P10408); assay: EcN68 SecA ATPase inhibition; type: biochemical, E. coli
[4] = Solubility observation in the inhibition assay; type: physicochemical; conditions: when approaching 100 µM
[5] = biological target: EcSecA (Escherichia coli, UniProt P10408); assay: Whole EcSecA ATPase inhibition; type: biochemical, E. coli
In short: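 Full-length E. coli SecA was over-expressed from pT7-SecA and purified. Each reaction held 5 µg SecA, 2 mM ATP, 50 mM Tris-HCl pH 7.6, 20 mM KCl, 20 mM NH4Cl, 1 mM DTT, 2 mM Mg(OAc)2 and 10% DMSO, run at 40 °C for 40 min. Malachite green, then 34% citric acid, was added; after 40 min at room temperature A660 gave Pi. Activity was expressed as % of no-compound control, at least in triplicate, with IC50 from inhibition curves.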

Chain of EcN68 SecA (P10408 1-610): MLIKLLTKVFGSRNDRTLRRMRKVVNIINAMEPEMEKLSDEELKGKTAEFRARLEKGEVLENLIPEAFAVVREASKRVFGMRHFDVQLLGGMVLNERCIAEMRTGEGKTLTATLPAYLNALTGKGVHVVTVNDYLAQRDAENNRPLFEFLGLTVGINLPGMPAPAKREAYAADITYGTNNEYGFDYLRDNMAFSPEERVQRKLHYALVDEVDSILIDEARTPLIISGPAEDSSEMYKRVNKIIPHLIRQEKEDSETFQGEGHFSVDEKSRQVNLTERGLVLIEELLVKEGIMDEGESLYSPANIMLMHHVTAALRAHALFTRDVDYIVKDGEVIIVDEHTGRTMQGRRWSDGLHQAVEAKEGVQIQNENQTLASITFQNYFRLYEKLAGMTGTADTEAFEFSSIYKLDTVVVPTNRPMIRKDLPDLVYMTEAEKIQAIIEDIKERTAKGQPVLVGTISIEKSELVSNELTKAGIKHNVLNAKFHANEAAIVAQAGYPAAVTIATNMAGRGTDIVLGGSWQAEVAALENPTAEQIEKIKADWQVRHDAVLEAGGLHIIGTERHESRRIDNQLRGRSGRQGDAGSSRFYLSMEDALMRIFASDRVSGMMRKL
Chain of EcSecA (P10408 whole entry): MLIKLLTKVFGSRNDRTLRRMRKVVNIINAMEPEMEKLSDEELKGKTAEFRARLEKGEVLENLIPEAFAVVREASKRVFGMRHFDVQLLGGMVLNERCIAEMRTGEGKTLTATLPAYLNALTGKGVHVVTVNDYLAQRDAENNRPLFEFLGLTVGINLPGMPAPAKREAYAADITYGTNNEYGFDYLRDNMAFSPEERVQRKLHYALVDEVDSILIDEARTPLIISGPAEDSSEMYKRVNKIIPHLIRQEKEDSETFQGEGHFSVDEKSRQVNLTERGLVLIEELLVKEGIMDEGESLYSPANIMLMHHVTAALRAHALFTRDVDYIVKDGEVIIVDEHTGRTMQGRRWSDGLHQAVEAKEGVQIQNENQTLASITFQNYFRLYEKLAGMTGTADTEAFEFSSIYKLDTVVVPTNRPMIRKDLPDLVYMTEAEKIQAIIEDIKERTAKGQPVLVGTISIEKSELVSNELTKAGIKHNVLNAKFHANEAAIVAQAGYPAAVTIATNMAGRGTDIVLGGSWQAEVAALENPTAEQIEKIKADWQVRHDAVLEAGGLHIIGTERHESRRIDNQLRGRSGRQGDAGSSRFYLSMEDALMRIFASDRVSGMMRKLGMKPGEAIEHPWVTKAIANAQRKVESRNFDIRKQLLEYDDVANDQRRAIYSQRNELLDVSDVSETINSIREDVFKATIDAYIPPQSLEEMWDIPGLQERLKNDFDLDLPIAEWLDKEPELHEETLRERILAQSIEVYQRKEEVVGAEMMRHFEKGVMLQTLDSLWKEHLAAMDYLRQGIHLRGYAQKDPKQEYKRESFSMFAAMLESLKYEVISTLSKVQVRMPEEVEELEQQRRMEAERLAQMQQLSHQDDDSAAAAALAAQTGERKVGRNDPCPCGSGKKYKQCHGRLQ

N#Cc1c(-c2ccc(-c3ccccc3)cc2)nc(SCc2ccc(CSC3=NC(=O)C(C#N)C(c4ccc(-c5ccccc5)cc4)=N3)cc2)[nH]c1=O (stereo not drawn) [16h, 2,2'-(α,α’-Xylene)bis(sulfanediyl)bis-(6-(biphenyl-4-yl)-5-cyano-4-oxopyrimidine)]
antimicrobial activity (MIC) against MC4100 [1]: neither 17h nor 16h exhibited inhibition effects
antimicrobial activity (MIC) against NR698 [2]: did not exhibit significantly antimicrobial activities
IC50 [3]: 2 µM
fold more potent than the hit compound(s) [3]: 50 fold

Cc1onc(-c2c(F)cccc2Cl)c1C(=O)Nc1ccc(Sc2ccccc2)nc1Sc1ccccc1 [compound 1]
solubility [4]: started having solubility problems when approaching 100 µM

N#Cc1c(-c2ccc(-c3ccccc3)cc2)nc(SCc2ccccc2)[nH]c1=O [17h, S-Benzyl-5-cyano-6-(biphenyl-4-yl)-2-thiouracil]
antimicrobial activity (MIC) against MC4100 [1]: neither 17h nor 16h exhibited inhibition effects
antimicrobial activity (MIC) against NR698 [2]: most potent inhibition effects
IC50 [5]: 60 µM

N#Cc1c(-c2ccc(Br)cc2)nc(SCc2ccc(CSC3=NC(=O)C(C#N)C(c4ccc(Br)cc4)=N3)cc2)[nH]c1=O (stereo not drawn) [16g, 2,2'-(α,α’-Xylene)bis(sulfanediyl)bis-(6-(4-bromophenyl)-5-cyano-4-oxopyrimidine)]
fold more potent than the hit compound(s) [3]: 50 fold
